PubChem BioAssay
Active and inactive are the calls of the source.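 How the source made its calls, unless noted: active means duplicate-averaged activation above buffer control mean plus 5 SD of those controls; inactive means the rest.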

Assays:
[1] = thallium flux activation in parental CHO cells, counter-screen for KCNQ1 potentiator project (AID 493006); conditions: parental CHO-K1 cells, FluxOR thallium flux, at 10 µM; active compounds read high;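 on activation: fluorescence ratio of max minus min over baseline after K+ and Tl+ depolarization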
Summary of the method: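 Benchmarks – buffer and R-L3 controls · Assay system – untransfected host CHO-K1 cells with FluxOR thallium dye · Measure – fluorescence change ratio scaled 0% buffer, 100% R-L3 · Technique – kinetic thallium-flux fluorescence · Timing – overnight 37 °C plating, 90 min RT dye, 20 min compound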

[2] = molecular target: Potassium voltage-gated channel subfamily KQT member 1 (Homo sapiens) (UniProt P51787); assay: KCNQ1 potassium channel potentiators, confirmation, FluxOR thallium flux, CHO cells, duplicates (AID 493007;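 active means potentiation averaged over duplicate wells exceeding buffer-only control mean by more than 3 SD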;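 on outcome: cells depolarized by a potassium plus thallium sulfate stimulus after compound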); conditions: KCNQ1 cell line, FluxOR thallium flux fluorescence, at 10 µM; active compounds read high, % of reference activator effect, buffer zero
Chain of Potassium voltage-gated channel subfamily KQT member 1 (Homo sapiens) (P51787 whole entry, looked up): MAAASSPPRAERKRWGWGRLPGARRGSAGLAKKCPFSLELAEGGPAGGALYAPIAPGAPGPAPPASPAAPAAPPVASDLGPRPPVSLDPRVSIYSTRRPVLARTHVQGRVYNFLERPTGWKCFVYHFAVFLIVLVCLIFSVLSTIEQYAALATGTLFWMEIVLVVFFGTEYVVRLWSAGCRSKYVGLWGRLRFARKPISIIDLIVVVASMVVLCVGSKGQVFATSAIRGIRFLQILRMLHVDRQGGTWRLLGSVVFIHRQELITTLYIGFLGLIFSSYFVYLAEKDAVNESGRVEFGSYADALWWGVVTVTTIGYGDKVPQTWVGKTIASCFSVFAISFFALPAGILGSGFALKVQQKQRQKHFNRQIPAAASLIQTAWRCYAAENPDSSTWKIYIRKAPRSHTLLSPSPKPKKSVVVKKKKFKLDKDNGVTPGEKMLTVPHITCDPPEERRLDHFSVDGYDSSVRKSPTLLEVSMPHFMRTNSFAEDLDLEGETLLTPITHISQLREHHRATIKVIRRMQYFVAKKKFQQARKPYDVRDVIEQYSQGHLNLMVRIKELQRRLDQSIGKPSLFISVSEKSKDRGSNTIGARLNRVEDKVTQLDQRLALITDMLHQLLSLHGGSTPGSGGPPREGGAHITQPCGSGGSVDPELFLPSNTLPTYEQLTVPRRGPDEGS
Summary of the method: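 Material: CHO cells stably expressing the KCNQ1 potassium channel / Times: dye 90 min then compound 20 min, both at room temperature / Detection: kinetic thallium influx fluorescence with FluxOR dye, 10 s baseline, 110 s post-stimulus / Benchmarks: buffer-only wells as 0% and R-L3 activator as 100% / Replicates: each compound tested in duplicate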

[3] = molecular target: Potassium voltage-gated channel subfamily KQT member 2 (Rattus norvegicus) (UniProt O88943); assay: rat KCNQ2 channel potentiation, selectivity assay for KCNQ1 potentiator project, KCNQ2-CHO-K1 cells (AID 493009;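 active means mean duplicate potentiation above the buffer control mean plus 5 SD of buffer wells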;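 further: assay conditions were tuned for KCNQ1 rather than KCNQ2 modulators; signal is max minus min fluorescence divided by baseline after thallium stimulus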); conditions: FluxOR thallium flux fluorescence, at 10 µM; active compounds read high, scaled: buffer 0, activator control 100
Chain of Potassium voltage-gated channel subfamily KQT member 2 (Rattus norvegicus) (O88943 whole entry, looked up): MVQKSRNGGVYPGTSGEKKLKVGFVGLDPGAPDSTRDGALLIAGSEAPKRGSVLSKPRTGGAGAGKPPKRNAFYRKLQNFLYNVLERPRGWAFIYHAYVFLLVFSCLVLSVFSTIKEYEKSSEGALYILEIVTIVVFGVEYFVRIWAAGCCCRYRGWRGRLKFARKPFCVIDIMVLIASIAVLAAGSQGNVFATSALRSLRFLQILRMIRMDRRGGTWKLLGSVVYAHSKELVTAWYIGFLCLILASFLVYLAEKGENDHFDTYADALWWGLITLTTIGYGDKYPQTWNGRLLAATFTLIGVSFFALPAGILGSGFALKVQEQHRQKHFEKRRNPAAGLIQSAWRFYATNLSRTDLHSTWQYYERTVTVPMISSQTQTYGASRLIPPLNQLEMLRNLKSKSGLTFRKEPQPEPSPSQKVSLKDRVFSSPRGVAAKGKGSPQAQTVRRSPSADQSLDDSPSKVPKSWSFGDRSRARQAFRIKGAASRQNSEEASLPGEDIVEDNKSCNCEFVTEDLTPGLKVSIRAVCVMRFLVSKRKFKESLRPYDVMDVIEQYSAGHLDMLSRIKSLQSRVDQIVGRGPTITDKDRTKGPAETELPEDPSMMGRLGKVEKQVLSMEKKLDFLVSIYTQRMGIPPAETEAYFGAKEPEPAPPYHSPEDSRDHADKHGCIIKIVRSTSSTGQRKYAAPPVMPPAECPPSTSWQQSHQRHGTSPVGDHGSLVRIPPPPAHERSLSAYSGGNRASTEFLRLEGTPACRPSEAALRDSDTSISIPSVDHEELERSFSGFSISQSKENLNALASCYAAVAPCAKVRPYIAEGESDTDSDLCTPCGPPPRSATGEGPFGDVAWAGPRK

[4] = molecular target: Potassium voltage-gated channel subfamily KQT member 1 (Homo sapiens) (UniProt P51787); assay: KCNQ1 channel current potentiators, confirmation, orthogonal assay for KCNQ1 potentiator project, IonWorks patch clamp, KCNQ1-CHO cells (AID 493184;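 active means current rise at least 3 SD above the untreated control mean in each of two repeat wells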;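 on current potentiation: percent change of the same well's current before compound addition so 0% = no change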); conditions: automated patch clamp current, at 10 µM; active compounds read high
Summary of the method: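 Probe or stimulus: depolarizing pulse to +40 mV from -90 mV; Material: CHO cells carrying KCNQ1; Compound: one dose, 10 µM final; Signal: automated voltage clamp, amphotericin B perforated patch; Read-out basis: percent current increase versus pre-compound level; Buffer or medium: pH 7.4 external bath; Replication: duplicates.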

Row | SMILES | outcome [1] | outcome [2] | outcome [3] | outcome [4] | activation [1] | potentiation [2] | potentiation [3] | current potentiation [4]
1 | COc1cccc(-c2c(NC(=O)c3ccco3)n(-c3ccc(C)cc3)nc(C)c2=O)c1 | inactive | inactive | inactive | inactive | – | – | – | –
2 | Fc1ccc(-c2csc(NC(=S)Nc3ccccc3)n2)cc1 | – | – | – | inactive | 153% (active) | 52.5% (active) | 154% (active) | –
3 | COc1ccc(N/C=C/C(=O)c2cc(OC)c(OC)c(OC)c2)cc1 | – | – | – | inactive | 366% (active) | 188% (active) | 365% (active) | –
4 | CCOC(=O)c1n[nH]n2c1nc(=S)c1ccccc12 | – | – | – | inactive | 260% (active) | 54.5% (active) | 246% (active) | –
5 | COC(=O)c1ccc(COC(=O)c2ccccc2OC)cc1 | inactive | inactive | inactive | inactive | – | – | – | –
6 | CC(C)c1ccc(/C=N/n2c(COc3ccccc3)n[nH]c2=S)cc1 | – | – | – | inactive | 190% (active) | 512% (active) | 503% (active) | –
7 | CCCN(Cc1ccccc1)C(=S)NC(=O)c1ccccc1[N+](=O)[O-] | – | – | – | inactive | 430% (active) | 177% (active) | 452% (active) | –
8 | O=C(c1cc([N+](=O)[O-])cc([N+](=O)[O-])c1)N1CCCc2ccccc21 | inactive | inactive | inactive | inactive | – | – | – | –
9 | COc1ccc(/C=C2/SC(=S)N(NS(=O)(=O)c3ccccc3)C2=O)cc1 | – | – | – | inactive | 195% (active) | 84.5% (active) | 180% (active) | –
10 | OCCCCNCc1ccc(OCc2ccc(Cl)cc2)cc1 | – | – | – | inactive | 220% (active) | 292% (active) | 332% (active) | –
11 | Cc1ccc(C)c2sc(NC(=O)c3nc4ccccc4s3)nc12 | inactive | – | inactive | inactive | – | 18% (active) | – | –
12 | CCc1ccc(NC(=O)C(=O)NNC(=O)c2ccc(OC)cc2)cc1 | – | – | – | inactive | 326% (active) | 149% (active) | 367% (active) | –
13 | CCOC(=O)CSc1nc2ccccc2n2c(C)nnc12 | inactive | inactive | inactive | inactive | – | – | – | –
14 | Cc1ccc(O)c(C(=O)CC(=O)c2ccccc2Cl)c1 | – | – | – | inactive | 158% (active) | 72.5% (active) | 144% (active) | –
15 | Cc1ccccc1N(CC(=O)N/N=C/c1cc(C)n(-c2ccccc2C)c1C)S(C)(=O)=O | inactive | inactive | inactive | inactive | – | – | – | –
16 | O=C(CN(c1ccc(Cl)cc1)S(=O)(=O)c1ccc(Cl)c([N+](=O)[O-])c1)NCCc1ccc(F)cc1 | inactive | inactive | inactive | inactive | – | – | – | –
17 | COc1cccc(/C=N/Nc2snc(SC)c2C#N)c1O | inactive | inactive | inactive | inactive | – | – | – | –
18 | COC(=O)CCCC[C@@H]1SC[C@@H](NC(=O)OC)[C@@H]1NC(=O)OC | inactive | inactive | inactive | inactive | – | – | – | –
19 | Cc1ccccc1-c1nc(Cc2ccc(Cl)cc2)no1 | inactive | inactive | inactive | inactive | – | – | – | –
20 | CC(=O)SCC(=O)N=c1sc2cc(F)ccc2n1C | inactive | inactive | inactive | inactive | – | – | – | –

Row | SMILES | outcome [1] | outcome [2] | outcome [3] | outcome [4] | activation [1] | potentiation [2] | potentiation [3] | current potentiation [4]
21 | CCc1ccc(/C=C/C(=O)C2C(=O)c3ccccc3C2=O)cc1 | – | – | – | inactive | 284% (active) | 118% (active) | 297% (active) | –
22 | Cc1nc(NC(=S)NC(=O)c2cccs2)ccc1Br | – | – | inactive | inactive | 148% (active) | 23.5% (active) | – | –
23 | CCOc1ccc(S(=O)(=O)Nc2cc(OC)ccc2OC)cc1 | inactive | inactive | inactive | inactive | – | – | – | –
24 | CC(C)(C)NC(=O)CN(C(=O)CNC(=O)c1cccs1)c1ccc2c(c1)OCCO2 | inactive | inactive | inactive | inactive | – | – | – | –
25 | C=C1CCN(c2ccc(C(=O)NCc3ccc(C)cc3)cc2[N+](=O)[O-])CC1 | – | – | inactive | inactive | 164% (active) | 19.5% (active) | – | –
26 | COc1ccc(-c2cc(C(=O)Nc3c(Cl)cc(Cl)cc3Cl)c3ccccc3n2)cc1OC | inactive | inactive | inactive | inactive | – | – | – | –
27 | COc1cccc2sc(Nc3nnc(-c4cccs4)o3)nc12 | – | – | – | inactive | 396% (active) | 250% (active) | 424% (active) | –
28 | CC(=O)Oc1c(-c2ccco2)oc2ccccc2c1=O | – | – | – | inactive | 216% (active) | 31% (active) | 244% (active) | –
29 | COc1ccc(C)cc1-n1c(C)cc(C=O)c1C | inactive | – | – | inactive | – | 44% (active) | 153% (active) | –
30 | Cc1ccc(C(C)C)c(OCc2n[nH]c(=S)o2)c1 | – | – | – | inactive | 154% (active) | 27% (active) | 160% (active) | –
31 | COc1ccc(/C=C2/S/C(=N/N=C3\CC4CCC3(C)C4(C)C)NC2=O)cc1 (stereo not given) | inactive | – | – | inactive | – | 21% (active) | 186% (active) | –
32 | Cc1csc(=O)n1CCC(=O)OCC(=O)NCc1ccc(F)cc1 | inactive | inactive | – | inactive | – | – | 186% (active) | –
33 | Cc1cccc(NC(=O)CSc2ccc3nnc(-c4cccnc4)n3n2)c1 | inactive | inactive | inactive | inactive | – | – | – | –
34 | C/C(=N\NS(=O)(=O)c1ccc(Br)cc1)c1cccs1 | inactive | inactive | inactive | inactive | – | – | – | –
35 | COC(=O)C1CCCN1C(=O)COc1ccc(Cl)cc1Br (stereo not given) | – | inactive | – | inactive | 152% (active) | – | 158% (active) | –
36 | CC(C)(C)C(=O)NC(=S)NNC(=O)c1ccc(Cl)cc1Cl | inactive | – | – | inactive | – | 52% (active) | 171% (active) | –
37 | O=C(NC(=S)Nc1ccccc1N1CCCC1)c1ccco1 | – | – | – | inactive | 174% (active) | 21.5% (active) | 174% (active) | –
38 | CCc1ccc2[nH]c(C(=O)Nc3ccc(F)cc3Br)cc2c1 | inactive | inactive | inactive | inactive | – | – | – | –
39 | CC1CCN(c2ccccc2NC(=S)NC(=O)c2cccs2)CC1 | – | – | inactive | inactive | 139% (active) | 54% (active) | – | –
40 | O=C1CN(C(=O)CSc2nc3cc(Cl)ccc3c(=O)n2Cc2ccccc2)c2ccccc2N1 | inactive | – | inactive | inactive | – | 22.5% (active) | – | –

Row | SMILES | outcome [1] | outcome [2] | outcome [3] | outcome [4] | activation [1] | potentiation [2] | potentiation [3] | current potentiation [4]
41 | Nc1nonc1C(=O)NCCN=Cc1cc(Cc2ccccc2)cc(Br)c1O | inactive | inactive | inactive | inactive | – | – | – | –
42 | O=C(NC1CC1)C1=NOC(CNc2ncc(C(F)(F)F)cc2Cl)C1 (stereo not given) | inactive | inactive | inactive | inactive | – | – | – | –
43 | O=C(NC(=S)Nc1ccc(N2CCOCC2)c(Cl)c1)c1sc2ccccc2c1Cl | inactive | – | inactive | inactive | – | 35.5% (active) | – | –
44 | O=C(COc1ccccc1F)Nc1c2c(nn1-c1ccccc1)CS(=O)(=O)C2 | inactive | inactive | inactive | inactive | – | – | – | –
45 | CC(=O)Nc1ccc(NC(=O)c2cccc(C(=O)OC(C)C)n2)cc1 | inactive | inactive | inactive | inactive | – | – | – | –
46 | CCCn1nnnc1SCC(=O)c1ccc2c(c1)OCCO2 | inactive | inactive | inactive | inactive | – | – | – | –
47 | C=CCN(CC=C)C(=S)NC(=O)c1ccc(OC)cc1 | – | – | – | inactive | 187% (active) | 43.5% (active) | 162% (active) | –
48 | Cc1ccc(-c2ccc(C3C(C#N)=C(N)Oc4n[nH]c(C)c43)o2)cc1 (stereo not given) | inactive | inactive | inactive | inactive | – | – | – | –
49 | CCC(C)[C@H](N)c1nnc(SCC(=O)Nc2cccc(Cl)c2)o1 (stereo not given in full) | – | – | – | inactive | 210% (active) | 39.5% (active) | 162% (active) | –
50 | Cc1[nH]n(-c2ccccc2)c(=O)c1N=Nc1nccs1 | – | – | – | – | 816% (active) | 418% (active) | 787% (active) | 20.9% (active)
51 | COc1ccc(/C(O)=C2/C(=O)C(=O)N(CCCN(C)C)C2c2ccc(Cl)cc2)cc1OC (stereo not given) | inactive | inactive | inactive | inactive | – | – | – | –
52 | O=C(NC(=S)NCCc1ccccc1)c1cccc(Cl)c1 | – | – | – | inactive | 182% (active) | 141% (active) | 342% (active) | –
53 | Cc1nn(-c2ccccc2)nc1C(=O)NNC(=O)c1cccc2ccccc12 | inactive | – | – | inactive | – | 53% (active) | 182% (active) | –
54 | S=c1nc2ccccc2c2nc(-c3ccccc3)[nH]n12 | inactive | inactive | inactive | inactive | – | – | – | –
55 | O=[N+]([O-])c1cc(CN2CCCC2)ccc1Sc1ccc(Cl)cc1 | inactive | inactive | inactive | inactive | – | – | – | –
56 | COC(=O)C1SCC2C(=O)N(Cc3ccc(F)cc3)CC(=O)N21 (stereo not given) | inactive | – | – | inactive | – | 46.5% (active) | 178% (active) | –
57 | c1ccc2c(OCCCCN3CCOCC3)cccc2c1 | inactive | inactive | inactive | inactive | – | – | – | –
58 | O=C(Nc1ccncc1)c1ccc([N+](=O)[O-])cc1Cl | inactive | inactive | inactive | inactive | – | – | – | –
59 | O=c1c2cc(Cl)ccc2nc(-c2ccc([N+](=O)[O-])cc2)n1O | – | – | – | inactive | 445% (active) | 193% (active) | 456% (active) | –
60 | O=c1ccc(N=Nc2ccccc2)ccc1O | – | – | – | inactive | 322% (active) | 138% (active) | 430% (active) | –
